Sampled rows, rich in hits. Any-hit rate of the full collection: about 3%.
H9c2 protect – myocardial damage modulation in H9c2 cells; protection from H2O2 cell death, % at 20 µM; H9c2 cardiomyocytes, H2O2 injury protection, ATPLite, 2 h; 360,000 compounds, 0.63% hits;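 active means compounds giving at least 50% protection of heart cells from peroxide-induced death in the single-dose screen, raw or plate-pattern-corrected value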;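 further: 0% = DMSO wells with peroxide and 100% = DMSO wells without peroxide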
Pemphigus Ab inh – inhibitors of pemphigus antibody binding to human desmoglein-3; binding (percent of control), % at 10 µM; 310,000 compounds, 0.48% hits; DSG3-coupled beads, scFv-anti-DSG3-GFP binding, flow cytometry; active compounds read low; P32926; AID 588358;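 active means binding more than 3 SD below its plate's average and above zero; inconclusive means below that plate limit but binding exactly zero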;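 further: hits lower antibody fragment binding to DSG3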
Myeloid diff MLP – promotes myeloid progenitor differentiation. 360,000 compounds, 1% hits. ER-HoxA9 myeloid progenitors, lysozyme-GFP differentiation, flow cytometry. calls only at 10 µM. AID 624256;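 active means normalized GFP-positive differentiation at or above the plate's own cutoff, the solvent-only control mean plus 3 SD; inconclusive means no clear call, values can overlap the other calls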;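 further: cells exposed to compound for four days before flow analysis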
HNF4A DNA FP – change in binding of human HNF4 alpha to DNA. HNF4a-FITC DNA binding, fluorescence polarization, 1 h. activity change, % at 10 µM. 360,000 compounds, 0.3% hits; in the data active means activity change above about 30%, passing the limit was not always enough
Target sequence (P41235 whole entry, looked up): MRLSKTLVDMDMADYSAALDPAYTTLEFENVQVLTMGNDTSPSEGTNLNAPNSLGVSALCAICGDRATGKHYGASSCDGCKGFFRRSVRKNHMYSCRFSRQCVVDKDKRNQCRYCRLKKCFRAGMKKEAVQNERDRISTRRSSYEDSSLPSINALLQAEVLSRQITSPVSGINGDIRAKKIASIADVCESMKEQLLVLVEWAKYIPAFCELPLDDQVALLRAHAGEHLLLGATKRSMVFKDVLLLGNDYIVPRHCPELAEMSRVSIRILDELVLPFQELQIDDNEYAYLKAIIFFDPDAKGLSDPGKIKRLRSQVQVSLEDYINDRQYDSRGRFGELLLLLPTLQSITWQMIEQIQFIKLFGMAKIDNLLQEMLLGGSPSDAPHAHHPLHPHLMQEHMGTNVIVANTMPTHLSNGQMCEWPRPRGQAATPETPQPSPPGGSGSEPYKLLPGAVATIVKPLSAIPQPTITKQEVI
SENP1 inh – SENP1 (human) catalytic domain inhibition; recombinant SENP1 catalytic domain, CyPet-SUMO1-YPet FRET cleavage; inhibition, % at 10 µM; 360,000 compounds, 0.21% hits; AID 624204;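 active means inhibition at least 30% at 10 µM, raw YFP signal under a set limit, fluorescence ratio 0.5 to 1.5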;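 further: 0% = enzyme with DMSO and 100% = no enzyme wells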
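Test system: human SENP1 catalytic domain; medium: Tris pH 8 buffer plus EDTA, NaCl, BME, BSA, NP40, catalase; incubation: 50 min reaction at room temperature; technique: FRET, CFP and YFP emission; controls: no-enzyme low control and enzyme-plus-DMSO high control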
Granule exo inh – blocks lytic granule exocytosis; 360,000 compounds, 0.66% hits; TALL-104 LAMP-1 surface exposure, flow cytometry; cells stimulated with thapsigargin and PMA; inhibition, % at 10 µM;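 active means inhibition above about 55%, limit read from the data; inconclusive means no clear call, values can overlap the other calls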
An asterisk follows results filed as active; i = inactive; ? = inconclusive; / = no result shown; + = active, no number.

SMILES | H9c2 protect | Pemphigus Ab inh | Myeloid diff MLP | HNF4A DNA FP | SENP1 inh | Granule exo inh
COc1ccc(C(=O)NCc2nnc(SCC(=O)N3CCc4ccccc43)n2C2CCCCC2)cc1 | 3 | 89* | i | 0 | 3 | -2
COc1ccc(-n2ncc(C(C)NS(=O)(=O)c3cccs3)c2C)cc1 (centres undefined) | -4 | 105 | i | 2 | 1 | -4
O=C(CCN1C(=O)/C(=C\c2ccccc2)SC1=S)NNC(=O)c1cccnc1 | -26 | 72* | i | 3 | 1 | 3
O=c1cc(CSc2n[nH]c(-c3ccncc3)n2)nc2sccn12 | 0 | 110 | i | -13 | -36 | 1
CCOC(=O)Cc1nn2c(=O)cc(C)nc2s1 | -5 | / | + | 3 | 8 | 3
COCCOC(=O)c1c(NC(=O)COC(=O)c2ccc(C)o2)sc(C(N)=O)c1C | 23 | ? | i | 2 | 1 | -3
CCc1ccccc1N(CC(=O)NC1CCCCC1)C(=O)CNC(=O)c1ccco1 | 4 | 99 | i | -3 | 3 | -17
COc1ccc2nc(NC(=O)c3sc4nc(C)cc(C)c4c3N)sc2c1 | -13 | 74* | i | 10 | -38 | -2
COc1ccc(OC/C(O)=C(\C#N)c2nc3ccccc3[nH]2)cc1 | -3 | 16* | i | 4 | -15 | 0
O=C(CCS(=O)(=O)c1cccc2nonc12)Nc1ccc(Br)cc1 | 0 | / | i | -2 | 0 | 1
CCc1nnc(NC(=O)C2CCN(c3ncnc4sc(C)c(C)c34)CC2)s1 | -4 | / | i | 0 | -4 | 7
Cc1ccc2c(c1)NC(=O)C(CC(=O)NCCCN1CCCCC1)O2 (centres undefined) | 4 | 111 | i | -1 | 2 | -1
CC(C)C[C@H]1C(=O)N2CCC[C@H]2[C@]2(O)O[C@](NC(=O)C3C=C4c5cccc6[nH]c(Br)c(c56)C[C@H]4N(C)C3)(C(C)C)C(=O)N12 (some centres undefined) | 8 | / | i | -3 | -4 | 5
Cn1c(=O)c2sccc2n2c(CCCC(=O)N3CCN(c4ccccn4)CC3)nnc12 | 1 | / | i | 2 | -3 | 25
N#C/C(=C\c1ccccn1)c1ccccn1 | 3 | 88 | + | 1 | 3 | 13
CC[C@]12c3[nH]c4cc(CCC(=O)N(C)C)ccc4c3CCN1C(=O)[C@@H](CC(=O)NCCc1ccccn1)C[C@@H]2C(=O)N1CCN(C(=O)c2ccco2)CC1 | -9 | 103 | + | 0 | 0 | -3
COC(=O)c1sc2cc([N+](=O)[O-])cc(SCC(C)C)c2c1N | -4 | 169 | + | 29 | 78 | 1
COC(=O)C1=C(C)N(Cc2ccccc2)C(=NCCc2cccnc2)N[C@H]1c1ccc(Br)cc1 | -20 | 112 | + | -6 | -2 | 52
Cc1cccc(-c2c(NC(=O)c3ccco3)oc3c(C)cccc3c2=O)c1 | 11 | 99 | + | -3 | -2 | 25
CN(C(=O)COC(=O)CN1C(=O)c2cccc([N+](=O)[O-])c2C1=O)c1ccccc1 | 3 | 77* | i | -1 | -5 | -4
Cc1[nH]c2ccccc2c1NC(=O)CN1CCN(C(=O)c2ccco2)CC1 | 2 | 103 | i | -4 | 0 | -7
Cn1c(SCc2ccccc2)nnc1-c1cnccn1 | 6 | / | i | -2 | 1 | -1
Cn1c(CNc2ccccc2O)nc2ccccc21 | -11 | 112 | + | 4 | 2 | 1
CN(C)c1ccccc1C(=O)N1CCC(n2nccc2NC(=O)C2CC2)CC1 | 0 | 105 | i | -2 | 0 | -2
Cc1c(O)ccc2c3c(c(=O)oc12)CCC(C)C3 (centres undefined) | 52* | 95 | i | 0 | -35 | -4
SMILES | H9c2 protect | Pemphigus Ab inh | Myeloid diff MLP | HNF4A DNA FP | SENP1 inh | Granule exo inh
NC(=O)Nc1ccc2c(c1)OCCO2 | -8 | 99 | i | 2 | 3 | -1
Cc1cccc(C)c1NC(=O)C1C(c2ccc3c(c2)OCO3)=Nc2ccccc2N1C(=O)c1ccccc1 (centres undefined) | / | / | i | 10 | -3 | -3
Cc1nn(-c2ccccc2)c(Cl)c1C(=O)Nc1nnc(C2CCCCC2)s1 | -3 | 107 | i | 5 | 0 | -1
Cc1ccc(-c2nc3ncccn3c2Nc2ccc3c(c2)OCCO3)cc1 | 3 | 100 | i | 1 | 18 | -2
CC1(C)CC(=O)C(C=Nc2ccc(N)cc2)=C(O)C1 | 1 | 95 | + | 1 | -71 | -6
NC(CSC(c1ccccc1)(c1ccccc1)c1ccc2c(c1)OCO2)C(=O)O (centres undefined) | -6 | 93* | i | -7 | -5 | 0
Cn1c(C(=O)NN)cc2cc(Oc3ccccc3)ccc21 | 18 | 117 | i | 0 | 0 | 5
Cc1ccc(-n2c(C)cc(=O)cc2C)cc1[N+](=O)[O-] | -3 | 111 | i | -1 | 1 | -8
CC(=O)c1c(C)oc2ccc(NS(=O)(=O)c3ccc(C)cc3)cc12 | -16 | 100 | i | -4 | 1 | 11
Cc1ccc(-c2nn3c(C)nnc3s2)cc1NC(=O)c1ccc(-c2ccc(Cl)cc2Cl)o1 | -20 | 119 | i | 104* | -10 | 3
COc1ccccc1/C=C1\SC(=S)N(CCC(=O)NCCc2ccc(O)cc2)C1=O | 7 | 101 | ? | -1 | -10 | 88*
Cc1ccc2nc(NCCNC(=O)c3ccccc3)c(C#N)cc2c1 | 18 | 97 | + | -2 | -32 | 2
O=C(Nc1ccc(N2CCCC2)cc1)c1cc(Cl)ccc1Cl | 11 | 71* | + | 14 | -1 | -5
CCC1=NN2C(=N)/C(=C/c3ccc(OS(=O)(=O)c4ccccc4)cc3)C(=O)N=C2S1 | 5 | 104 | i | 33* | -58 | 5
CCCC(=O)Nc1sc2c(c1C#N)CC(C)(C)NC2(C)C | 39 | 90 | i | -1 | 0 | 2
CCC(C)(O)c1[nH]c2ccc(C#N)cc2c1C (centres undefined) | -7 | 97 | i | -5 | -2 | -15
CCC(C)Nc1ncnc2c1cnn2Cc1ccc(Cl)cc1 (centres undefined) | 89* | 105 | i | -5 | 1 | 0
CC(O)Cn1c(N2CCCC2)nc2c1c(=O)[nH]c(=O)n2C (centres undefined) | 4 | 92 | i | -1 | 0 | 2
Cc1ccc(C(=O)c2coc3cc([N+](=O)[O-])c(O)c([N+](=O)[O-])c23)cc1 | -11 | 20* | i | -11 | 5 | 7

Source: PubChem (several laboratories)
